For two compounds, Activity results are on record in ChEMBL document CHEMBL1137218, “Long hydrocarbon chain ether diols and ether diacids that favorably alter lipid disorders in vivo” (J Med Chem, 2004).

For assay [1], the system named is Rattus norvegicus. Briefly: Insulin levels in female obese rats one week post treatment at 30 mg/kg oral dose; pretreatment value = 9 ng/mL. The class given is functional.
The test system of assay [2] is Rattus norvegicus. Put plainly: Serum HDL cholesterol levels in female obese rats one week post treatment at 3 mg/kg oral dose; pretreatment value = 57 mg/dL. The class given is functional.
Assay [3] concerns Rattus norvegicus. Put plainly: Serum HDL cholesterol levels in female obese rats two weeks post treatment at 30 mg/kg oral dose; pretreatment value = 49 mg/dL. The assay is classed as functional.
The test system of assay [4] is Rattus norvegicus. Put plainly: Serum NEFA levels in female obese rats one week post treatment at 3 mg/kg oral dose; pretreatment value = 1.1 mg/dL. The class given is functional.
Assay [5] has as its system Rattus norvegicus. Put plainly: Serum Triglyceride levels in female obese rats one week post treatment at 3 mg/kg oral dose; pretreatment value = 1111 mg/dL. The assay is classed as functional.
Assay [6] relates to Rattus norvegicus. Briefly: Insulin levels in female obese rats one week post treatment at 10 mg/kg oral dose; pretreatment value = 8.8 […]. The assay is classed as functional.
For assay [7], the system named is Rattus norvegicus. Put plainly: Serum NEFA levels in female obese rats two weeks post treatment at 100 mg/kg oral dose; pretreatment value = 1.2 mg/dL. The class given is functional.
Assay [8] has as its system Rattus norvegicus. Put plainly: Serum HDL cholesterol levels in female obese rats two weeks post treatment at 3 mg/kg oral dose; pretreatment value = 57 mg/dL. The assay is classed as functional.
The test system of assay [9] is Rattus norvegicus. Put plainly: Serum Non-HDL cholesterol levels in female obese rats one week post treatment at 10 mg/kg oral dose; pretreatment value = 33 mg/dL.
Assay [10] deals with Rattus norvegicus. Briefly: Blood glucose levels in female obese rats one week post treatment at 30 mg/kg oral dose; pretreatment value = 106 mg/dL. The assay is classed as functional.
Assay [11] relates to Rattus norvegicus. Briefly: Insulin levels in female obese rats two weeks post treatment at 10 mg/kg oral dose; pretreatment value = 8.8 ng/mL. The class given is functional.
For assay [12], the system named is Rattus norvegicus. Briefly: Insulin levels in female obese rats two weeks post treatment at 100 mg/kg oral dose; pretreatment value = 8.6 ng/mL. The assay is classed as functional.
For assay [13], the system named is Rattus norvegicus. Briefly: Serum Triglyceride levels in female obese rats one week post treatment at 100 mg/kg oral dose; pretreatment value = 1068 mg/dL. The class given is functional.
Assay [14] has as its system Rattus norvegicus. Briefly: Serum NEFA levels in female obese rats one week post treatment at 30 mg/kg oral dose; pretreatment value = 1.2 mg/dL. The class given is functional.
Assay [15] concerns Rattus norvegicus. Briefly: Serum HDL cholesterol levels in female obese rats one week post treatment at 10 mg/kg oral dose; pretreatment value = 61 mg/dL. The class given is functional.
The subject of assay [16] is Rattus norvegicus. Put plainly: Serum NEFA levels in female obese rats two weeks post treatment at 30 mg/kg oral dose; pretreatment value = 1.2 mg/dL. The class given is functional.
The test system of assay [17] is Rattus norvegicus. Briefly: Serum HDL cholesterol levels in female obese rats two weeks post treatment at 10 mg/kg oral dose; pretreatment value = 61 mg/dL. The class given is functional.
Assay [18] deals with Rattus norvegicus. Put plainly: Serum Non-HDL cholesterol levels in female obese rats one week post treatment at 3 mg/kg oral dose; pretreatment value = 29 mg/dL. The assay is classed as functional. The procedure, abridged: (§1)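 Female obese Zucker fatty rats (10–12 weeks, 400–500 g), once-daily oral gavage in 20% EtOH/80% PEG-200 (v/v) for up to 14 days. Serum drawn after a 6 h fast, pre-dose and at days 7 and 14. Non-HDL cholesterol is serum total cholesterol times the percent area of the non-HDL peaks in a Superose 6HR gel-filtration profile with on-line cholesterol detection. n = 4 per dose.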

Assay [19] relates to Rattus norvegicus. Put plainly: Serum Non-HDL cholesterol levels in female obese rats two weeks post treatment at 3 mg/kg oral dose; pretreatment value = 29 mg/dL.
In assay [20] the test system is Rattus norvegicus. Put plainly: Serum NEFA levels in female obese rats two weeks post treatment at 10 mg/kg oral dose; pretreatment value = 1.4 mg/dL. The class given is functional.
Assay [21] relates to Rattus norvegicus. Briefly: Serum NEFA levels in female obese rats one week post treatment at 10 mg/kg oral dose; pretreatment value = 1.4 mg/dL. The assay is classed as functional.
For assay [22], the system named is Rattus norvegicus. Briefly: Insulin levels in female obese rats two weeks post treatment at 30 mg/kg oral dose; pretreatment value = 9.3 ng/mL. The assay is classed as functional.
The subject of assay [23] is Rattus norvegicus. Briefly: Serum NEFA levels in female obese rats two weeks post treatment at 3 mg/kg oral dose; pretreatment value = 1.2 mg/dL. The assay is classed as functional.
Assay [24] relates to Rattus norvegicus. Briefly: Serum NEFA levels in female obese rats one week post treatment at 30 mg/kg oral dose; pretreatment value = 1.3 mg/dL. The assay is classed as functional.
Assay [25] deals with Rattus norvegicus. Briefly: Serum HDL cholesterol levels in female obese rats one week post treatment at 10 mg/kg oral dose; pretreatment value = 56 mg/dL. The assay is classed as functional.
In assay [26] the test system is Rattus norvegicus. Briefly: Serum NEFA levels in female obese rats one week post treatment at 100 mg/kg oral dose; pretreatment value = 1.1 mg/dL. The class given is functional.
Assay [27] has as its system Rattus norvegicus. Briefly: Serum Non-HDL cholesterol levels in female obese rats two weeks post treatment at 3 mg/kg oral dose; pretreatment value = 21 mg/dL. The class given is functional. In short, it runs like this:
as §1

Assay [28] concerns Rattus norvegicus. Put plainly: Serum Triglyceride levels in female obese rats one week post treatment at 30 mg/kg oral dose; pretreatment value = 1240 mg/dL. The assay is classed as functional.
The test system of assay [29] is Rattus norvegicus. Briefly: Serum HDL cholesterol levels in female obese rats one week post treatment at 30 mg/kg oral dose; pretreatment value = 42 mg/dL. The assay is classed as functional.
Assay [30] concerns Rattus norvegicus. Put plainly: Serum NEFA levels in female obese rats one week post treatment at 10 mg/kg oral dose; pretreatment value = 1.2 mg/dL. The assay is classed as functional.
For assay [31], the system named is Rattus norvegicus. Put plainly: Blood glucose levels in female obese rats two weeks post treatment at 30 mg/kg oral dose; pretreatment value = 109 mg/dL. The assay is classed as functional.
The test system of assay [32] is Rattus norvegicus. Briefly: Serum Triglyceride levels in female obese rats one week post treatment at 10 mg/kg oral dose; pretreatment value = 943 mg/dL. The class given is functional.
The test system of assay [33] is Rattus norvegicus. Put plainly: Serum HDL cholesterol levels in female obese rats two weeks post treatment at 30 mg/kg oral dose; pretreatment value = 42 mg/dL. The assay is classed as functional.
Assay [34] relates to Rattus norvegicus. Put plainly: Serum Triglyceride levels in female obese rats two weeks post treatment at 100 mg/kg oral dose; pretreatment value = 746 mg/dL. The class given is functional.
Assay [35] deals with Rattus norvegicus. Put plainly: Serum NEFA levels in female obese rats two weeks post treatment at 30 mg/kg oral dose; pretreatment value = 1.3 mg/dL. The assay is classed as functional.
The subject of assay [36] is Rattus norvegicus. Put plainly: Serum NEFA levels in female obese rats two weeks post treatment at 10 mg/kg oral dose; pretreatment value = 1.2 mg/dL. The class given is functional.
The test system of assay [37] is Rattus norvegicus. Briefly: Insulin levels in female obese rats two weeks post treatment at 100 mg/kg oral dose; pretreatment value = 12.7 ng/mL. The assay is classed as functional.
The test system of assay [38] is Rattus norvegicus. Put plainly: Blood glucose levels in female obese rats one week post treatment at 10 mg/kg oral dose; pretreatment value = 112 mg/dL. The class given is functional.
Assay [39] relates to Rattus norvegicus. Put plainly: Blood glucose levels in female obese rats two weeks post treatment at 10 mg/kg oral dose; pretreatment value = 112 mg/dL. The assay is classed as functional.
The subject of assay [40] is Rattus norvegicus. Put plainly: Serum HDL cholesterol levels in female obese rats two weeks post treatment at 3 mg/kg oral dose; pretreatment value = 59 mg/dL. The class given is functional.
For assay [41], the system named is Rattus norvegicus. Put plainly: Serum Non-HDL cholesterol levels in female obese rats one week post treatment at 10 mg/kg oral dose; pretreatment value = 25 mg/dL. The assay is classed as functional. In short, it runs like this:
as §1

For assay [42], the system named is Rattus norvegicus. Put plainly: Serum Non-HDL cholesterol levels in female obese rats two weeks post treatment at 10 mg/kg oral dose; pretreatment value = 25 mg/dL. The class given is functional. In short, it runs like this: as §1
Assay [43] concerns Rattus norvegicus. Briefly: Blood glucose levels in female obese rats one week post treatment at 30 mg/kg oral dose; pretreatment value = 109 mg/dL. The assay is classed as functional.
Assay [44] concerns Rattus norvegicus. Briefly: Serum HDL cholesterol levels in female obese rats one week post treatment at 100 mg/kg oral dose; pretreatment value = 59 mg/dL. The assay is classed as functional.

Consider `CC(C)(CO)CCCCCOCCCCCC(C)(C)CO`, for which the Activity in [1] was 12.4 ng/mL; in [2] it was 55 mg/dL; in [3], 138 mg/dL; in assay [4], 1.3 mg/dL; in assay [5], 1031 mg/dL; in assay [6], 14.8 ng/mL. The Activity in assay [7] is 0.7 mg/dL; in [8] it was 56 mg/dL; in assay [9], 40 mg/dL; in [10], 113 mg/dL; in assay [11], 8.7 ng/mL; in [12] it was 4.4 ng/mL. The Activity in assay [13] was 83 mg/dL; in [14], 0.89 mg/dL; in assay [15], 92 mg/dL; in [16], 0.82 mg/dL; in [17] it was 110 mg/dL; in assay [18] it was 26 mg/dL. Moreover, the Activity stood at 29 mg/dL in assay [19], 1.5 mg/dL in assay [20] and 1.3 mg/dL in [21].
On to `CC(C)(CO)CCCCOCCCCC(C)(C)CO`, for which the Activity in assay [22] was 17.4 ng/mL; in assay [23] it was 1.5 mg/dL; in assay [24], 0.76 mg/dL; in assay [25] it was 100 mg/dL; in [26] it was 0.76 mg/dL; in [27], 29 mg/dL. Besides, the Activity in assay [28] amounted to 271 mg/dL; in [29], 149 mg/dL; in [30], 1.2 mg/dL; in [31], 123 mg/dL; in assay [32], 629 mg/dL; in assay [33], 222 mg/dL. Moreover, the Activity stood at 219 mg/dL in assay [34]; 0.75 mg/dL in [35]; 1.1 mg/dL in [36]; 12.8 ng/mL in assay [37]; 110 mg/dL in assay [38]; 117 mg/dL in assay [39]. Also, the Activity in assay [40] came out at 79 mg/dL; in assay [41], 30 mg/dL; in [42], 43 mg/dL; in assay [43], 140 mg/dL; in assay [44], 192 mg/dL.
